The record followed here is ChEMBL document CHEMBL1141109, “Synthesis of an estrogen receptor beta-selective radioligand: 5-[18F]fluoro-(2R,3S)-2,3-bis(4-hydroxyphenyl)pentanenitrile and comparison of in vivo distribution with 16alpha-[18F]fluoro-17beta-estradiol” (J Med Chem, 2005).

The species named for experiment [1] is Mus musculus. Put plainly: Serum estradiol level in estrus estrogen receptor beta mouse; (n=3). The format is functional, organism-based. In a few lines:
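Serum was collected and sent to an outside laboratory for radioimmunoassay using reagents intended for human serum. […] Results are in pg/mL as mean ± SD, with three samples per mouse.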

The species named for experiment [2] is Mus musculus. The experiment can be described thus: Serum estradiol level in nonestrus mouse BALB/c cell line; (n=3).

`C[C@]12CC[C@@H]3c4ccc(O)cc4CC[C@H]3[C@@H]1CC[C@@H]2O`: the Level turned out to be 43.8 pg/mL in the experiment filed under Mus musculus [1] and 28.7 pg/mL in the experiment filed under Mus musculus [2].
